S100A4 MyoIIA: S100A4-myosin IIA interaction inhibition | AID 652163 | S100A4/TAMRA-MyoIIA peptide fluorescence polarization | inhibition, % at 10.7 µM | P26447 | 360,000 compounds, 0.14% hits;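 active means mean inhibition of at least 70% across replicates, with every replicate also reaching that level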
Target sequence (P26447 whole entry, looked up): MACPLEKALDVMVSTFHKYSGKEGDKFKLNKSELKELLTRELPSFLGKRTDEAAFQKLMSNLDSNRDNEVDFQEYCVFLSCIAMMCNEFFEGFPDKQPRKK
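Material: human S100A4 monomer with TAMRA-labelled myosin IIA peptide; buffer or medium: HEPES pH 7.2 with CaCl2, KCl, NaCl, DTT, Triton; compound dosing: one concentration per compound; schedule: 5 min incubation before reading; benchmarks: neutral control DMSO, positive control TFP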
ARNT TACC3 PPI: disrupts binding between human ARNT and TACC3; AID 623870; inhibition, % at 9.99 µM; AlphaScreen His-ARNT PAS-B/GST-TACC3 binding, luminescence; TACC3 fragment carries E629A point mutation; 390,000 compounds, 0.66% hits;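 active means mean inhibition of replicates at least 50% and at least half of replicates each reaching 50%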
Casp6 inh: caspase-6 (human) enzyme inhibition | 350,000 compounds, 0.53% hits | P55212 | purified caspase-6, Z-VEID-R110 cleavage fluorescence | inhibition, % at 12.5 µM;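 active means mean inhibition across replicates at least about 35%, with every replicate also reaching that limit, limit read from the data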
Target sequence (P55212 24-179 limits assumed): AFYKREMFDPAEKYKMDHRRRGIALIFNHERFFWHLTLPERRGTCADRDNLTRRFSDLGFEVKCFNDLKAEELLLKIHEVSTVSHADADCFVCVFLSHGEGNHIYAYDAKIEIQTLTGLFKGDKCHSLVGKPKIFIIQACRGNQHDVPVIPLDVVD
Target sequence (P55212 194-293 limits assumed): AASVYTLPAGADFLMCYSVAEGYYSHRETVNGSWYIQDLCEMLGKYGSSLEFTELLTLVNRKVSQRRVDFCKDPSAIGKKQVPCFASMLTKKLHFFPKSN
PGC1a acetyl inh: lowers PGC1a acetylation signal in U2OS cells; AlphaScreen anti-acetyl-lysine; with virally co-expressed GCN5 acetyltransferase; inhibition, % at 15.6 µM; 350,000 compounds, 0.17% hits; AID 651687;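 active means every replicate shows inhibition of at least 40%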
Ecoli rRNA inh: selective bacterial rRNA inhibition in E. coli; E. coli WT GFP vs humanized-ribosome RFP mutants, fluorescence, 24 h; stronger effect = lower value; DMSO median 0, no signal -100; GFP signal change (wild-type ribosome), % (no concentration beside the values); AID 720706; 350,000 compounds, 1.6% hits;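 active means significant combined selectivity score with lowered wild-type GFP, culture density cut under 30%, mutant RFP and density less affected; inactive means any of these conditions unmet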
ERAP1 HTS inh: inhibitors of human ERAP1 aminopeptidase; recombinant ERAP1, Leu-AMC fluorescence, 60 min; inhibition, % at 10.7 µM; 340,000 compounds, 0.15% hits;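 active means mean replicate inhibition of at least 30%, or all replicates individually reaching that 30% level; inactive means mean below 30% and not every replicate reaching it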
Each line names hits and unclear results; the compound was inactive in the other large screens; ! = repeats disagree. Most compounds without a hit are left out; they make up all but 2.4% or so of the library.

CC(=O)Nc1ccc(/C(N=Nc2ccccc2)=N/N=C(N)N)cc1	Ecoli rRNA inh -20.1 (no result: PGC1a acetyl inh)
Cc1ccc(CNC(=O)C2CCN(S(=O)(=O)c3ccc4c(c3)CC(C)N4C(=O)C3CC3)CC2)cc1 (stereo not drawn)	Ecoli rRNA inh -28.0
COCC#Cc1cnc2c(c1)C(=O)N([C@H](C)CO)C[C@H](C)[C@H](CN(C)C(=O)C1CCC1)O2	S100A4 MyoIIA 133 (no result: PGC1a acetyl inh)
COc1cnc(-c2ccccn2)nc1N(C)C	ARNT TACC3 PPI 74.1
COc1cc(CNCc2cccs2)ccc1OCc1ccccc1	none
CC(C)NC(=O)N1[C@@H]2CN(CC(F)(F)F)C[C@H]1C2c1ccccc1 (stereo partly drawn)	none (no result: S100A4 MyoIIA, ARNT TACC3 PPI, Casp6 inh, PGC1a acetyl inh, ERAP1 HTS inh)
C[C@@H]1CN([C@H](C)CO)C(=O)c2cc(NS(C)(=O)=O)ccc2O[C@@H]1CN(C)S(=O)(=O)c1cccs1	none
CCCn1c(SCC(=O)Nc2ccccc2C(=O)OC)nc2c1c(=O)n(C)c(=O)n2C	none (no result: S100A4 MyoIIA, Casp6 inh, Ecoli rRNA inh, ERAP1 HTS inh)
CO[C@H]1CN(C)C(=O)c2cc(NC(=O)Nc3cccc(F)c3)ccc2OC[C@@H](C)NC[C@@H]1C	none (no result: Casp6 inh)
CCOC(=O)CC1C(=O)NCCN1S(=O)(=O)c1cccc(C(F)(F)F)c1 (stereo not drawn)	Casp6 inh 42
COc1cc(/C=C(\C#N)C(=O)NCc2ccccc2)ccc1OCc1ccc(C(=O)O)cc1	none (no result: ERAP1 HTS inh)
COCCn1c(=N)c(C(=O)NCc2ccco2)cc2c(=O)n3cc(C)ccc3nc21	ERAP1 HTS inh 66 (no result: PGC1a acetyl inh)
O=C(Cc1ccc(NC(=O)C2CCCN(C(=O)CCc3ccccc3)C2)cc1)Nc1cccc(C(=O)N2CCCCC2)c1 (stereo not drawn)	none (no result: PGC1a acetyl inh, ERAP1 HTS inh)
Cc1ccccc1C(=O)Nc1ccc(N2CCCC2)cc1	none
COc1ccc(CCn2c(=N)c(C(=O)NCc3ccco3)cc3c(=O)n4ccccc4nc32)cc1OC	ARNT TACC3 PPI 27 (no result: PGC1a acetyl inh, ERAP1 HTS inh)
O=C1C(c2ccccc2)CN1Cc1ccccc1 (stereo not drawn)	none (no result: ARNT TACC3 PPI, PGC1a acetyl inh)
Cc1ccc(/C=N/Nc2ncc(Cl)cc2Cl)s1	Ecoli rRNA inh -22
C[C@H](CO)N1C[C@H](C)[C@@H](CN(C)S(=O)(=O)c2ccc(F)cc2)Oc2ccc(NC(=O)Nc3ccc(F)cc3)cc2CC1=O	none (no result: Casp6 inh)
COc1ccc2c3c(n(C)c2c1)[C@H](CO)N(C(=O)c1ccccn1)CC31CCN(C(=O)c2ccccn2)CC1	none (no result: ARNT TACC3 PPI, PGC1a acetyl inh)
Cc1c(C)c2ccc(OCC(=O)NC3CCN(Cc4ccccc4)CC3)cc2oc1=O	none
CCOC(=O)N1CCN(Cc2nc(N)nc(Nc3ccc(OC)cc3)n2)CC1	none
Cn1c(N)c(C(=O)COC(=O)Cc2ccc(Cl)c(Cl)c2)c(=O)n(C)c1=O	Ecoli rRNA inh -34.9
CC(C)(C)OC(=O)N1CCC[C@H]1c1nnc(SCc2ccccc2)o1	none (no result: ARNT TACC3 PPI, ERAP1 HTS inh)
N=c1c(C(=O)NCc2ccco2)cc2c(=O)n3ccccc3nc2n1CCc1ccccc1	none (no result: S100A4 MyoIIA, Casp6 inh, Ecoli rRNA inh, ERAP1 HTS inh)
Cn1c(SCC(=O)NC2CCCCC2)nnc1-c1ccccn1	Casp6 inh 39.4 (no result: PGC1a acetyl inh)
Cc1c(NC(=O)C2C3C=CC(C3)C2C(=O)O)c(=O)n(-c2ccccc2)n1C (stereo not drawn)	Casp6 inh 36
CC(C)NC(=O)N(C)C[C@@H]1Oc2ccc(NC(=O)Nc3ccc(C(F)(F)F)cc3)cc2CC(=O)N([C@@H](C)CO)C[C@H]1C	ARNT TACC3 PPI 46
COc1ccc(CC(=O)OCC(=O)c2ccc[nH]2)cc1	none (no result: ARNT TACC3 PPI)
CCN(CC(=O)Nc1c(F)cccc1F)C(=O)CNC(=O)c1ccc2ccccc2c1	none (no result: Ecoli rRNA inh)
CCC(=O)N1[C@@H]2c3ccc(/C=C/c4ccccc4)c(=O)n3C[C@@H]2[C@@H](CO)[C@@H]1C(=O)OC	none (no result: PGC1a acetyl inh)
Cc1ccc(S(=O)(=O)N(C)C[C@H]2OCCCC[C@H](C)Oc3ccc(NS(C)(=O)=O)cc3C(=O)N([C@@H](C)CO)C[C@H]2C)cc1	none
Cc1cccc(CSc2nnc(-c3ccccn3)n2N)c1	ARNT TACC3 PPI 45 (no result: S100A4 MyoIIA, Casp6 inh, Ecoli rRNA inh, ERAP1 HTS inh)
Cc1ccc(NC(=S)Nc2ccc(Cl)c(Cl)c2)c(OC(F)F)c1	Ecoli rRNA inh -41.2 (no result: PGC1a acetyl inh)
CCOc1ccccc1N1CCN(C(=O)c2ccc3[nH]c4c(c3c2)CCCC4)CC1	Ecoli rRNA inh -26.8 (no result: PGC1a acetyl inh)
C[C@H]1CN([C@@H](C)CO)C(=O)c2cc(-c3cccnc3)cnc2O[C@H]1CN(C)C(=O)Nc1ccc(C(F)(F)F)cc1	none
CCn1c(SCC(=O)NC2CCCCC2)nc2ccccc2c1=O	ERAP1 HTS inh 54.7
Cc1ccn2c(=S)[nH]nc2c1	Casp6 inh 36.6 (no result: ARNT TACC3 PPI, Ecoli rRNA inh)
O=C(CSc1nncs1)Nc1nnc(-c2ccccc2)o1	ARNT TACC3 PPI 54 (no result: PGC1a acetyl inh)
O=C(NNc1nc2ccccc2s1)Nc1ccc(F)cc1	none (no result: PGC1a acetyl inh)
COc1ccc(-c2csc(NC(=S)NC(=O)/C=C/c3ccco3)n2)cc1Br	Ecoli rRNA inh -41.1 (no result: ERAP1 HTS inh)
C[C@@H]1CN([C@@H](C)CO)C(=O)c2cc(NC(=O)Nc3ccccc3)ccc2O[C@@H]1CN(C)Cc1ccc2c(c1)OCO2	Casp6 inh 54
CN1C(=O)c2cc(NC(=O)NCc3ccccc3)ccc2OC[C@H]2O[C@@H](CC(=O)O)CC[C@@H]21	none
COc1ccc(/C=C2\Oc3cc(OCC(N)=O)ccc3C2=O)cc1OC	Ecoli rRNA inh -28.7
COC/C=C/C1=CC2=CC(=O)C(C)(OC(=O)c3cnc4ccccc4n3)C(=O)C2=CN1CCCOC(C)C (stereo not drawn)	ARNT TACC3 PPI 10.8
O=[N+]([O-])c1cc2c(cc1/C=N/NS(=O)(=O)c1ccc(Br)cc1)OCO2	Casp6 inh 43.8 (no result: ARNT TACC3 PPI)
COc1ccc(C(=O)OCC(=O)c2ccc[nH]2)c(OC)c1	Casp6 inh 43
C[C@H]1CN([C@@H](C)CO)C(=O)c2cc(C#CCc3ccccc3)cnc2O[C@H]1CN(C)CC1CC1	none (no result: S100A4 MyoIIA, ARNT TACC3 PPI, Casp6 inh, ERAP1 HTS inh)
COc1ccc(CCn2c(O)cc3nn(-c4nc5ccccc5s4)c(=O)c-3c2C)cc1	Ecoli rRNA inh -18
CC(=O)c1ccc2noc(-c3ccc(Cl)cc3)c2c1	none
Oc1ccc(N=Nc2n[nH]c(-c3ccc(Cl)cc3)n2)cc1	Ecoli rRNA inh -18
Cc1ccc(/C=N/n2cnnc2)s1	none (no result: S100A4 MyoIIA, Casp6 inh, Ecoli rRNA inh, ERAP1 HTS inh)
O=C(Nc1ccccc1)N[C@@H]1CC[C@@H](CCn2cc(-c3ccccc3F)nn2)O[C@@H]1CO	none (no result: ARNT TACC3 PPI)
O=C(Nc1cccc(C(=O)O)c1)/C(=C\C=C\c1ccccc1)NC(=O)c1ccccc1	Ecoli rRNA inh -19

Assay outcomes: PubChem BioAssay, Broad Institute
